Assay results pooled from the literature.
Target: G protein-coupled receptor kinase 4 (GRK4, Homo sapiens, UniProt P32298)

COc1ccc2c(O[C@@H]3C[C@H]4C(=O)N[C@]5(C(=O)O)CC5/C=C\CCCCC[C@H](NC(=O)OC5CCCC5)C(=O)N4C3)cc(-c3csc(NC(=O)C(C)C)n3)nc2c1C (stereo partly drawn) — remaining binding (cell-free assay; competition with immobilised ligand; 1 µM): 67%
O=C(c1ccc(Nc2ncc(Cl)c(-c3ccc(Cl)s3)n2)cc1)N1CCC(N2CCCC2)CC1 — remaining binding (binding; competition with immobilised ligand; 1 µM): 1.1%
O=C(NCCCC1CCCCC1)c1ccc(CNC(=O)c2cnn(-c3ccccc3)c2C(F)(F)F)cc1 — remaining binding (cell-free assay; competition with immobilised ligand; 0.1 µM): 100%
CN(C)c1nccc(-c2cnn3ncccc23)n1 — remaining binding (binding; 1 µM): 100%
C[C@@]1(Cc2ccc(C#N)cc2)C(=O)N(c2cc(Cl)cc(Cl)c2)c2ncc(C(=O)NC3(c4nc(C5CCC5)no4)CC3)n21 — remaining binding (cell-free assay; competition with immobilised ligand; 1 µM): 100%
CNC(=O)[C@@H]1CC[C@@H](n2c(-c3ccc4cnccc4c3)nc3ccc(C(=O)NCc4cccc(C(N)=O)c4)cc32)C1 — remaining binding (binding; competition with immobilised ligand; 1 µM): 93%
Nc1ncc2c(n1)-c1c([nH]c3ccc(C#CC4CC4)cc13)CCCC2 — remaining binding (binding; competition with immobilised ligand; 1 µM): 91%
c1cnn2ncc(-c3ccnc(N4CCC45COC5)n3)c2c1 — remaining binding (binding; 1 µM): 81%
O=C(c1ccc(Nc2nccc(-c3cc4ccccc4s3)n2)cc1)N1CCC(N2CCCC2)CC1 — remaining binding (binding; competition with immobilised ligand; 1 µM): 0.4%
C[C@@H]1CCN(c2nccc(-c3cnn4ncccc34)n2)C1 — remaining binding (binding; 1 µM): 56%
O=C(NCC1CCOCC1)c1n[nH]cc1NC(=O)c1c(F)cccc1F — remaining binding (binding; competition with immobilised ligand; 1 µM): 100%
Cc1cnc(Nc2ccc(C(=O)N3CCC(N4CCCC4)CC3)cc2)nc1-c1cc2ccccc2s1 — remaining binding (binding; competition with immobilised ligand; 1 µM): 41%
N#CC1(c2ccccn2)CCN(Cc2cc(C(=O)N3CCCC3)c(=O)n3ccccc23)CC1 — remaining binding (cell-free assay; competition with immobilised ligand; 1 µM): 86%
C[C@@H](c1ccc(-n2cnc3c(N)ncnc32)cc1)N1CCc2nn(C)c(Cc3ccccc3)c2C1=O — remaining binding (binding; competition with immobilised ligand; 0.1 µM): 59%
C=CC(=O)N1CCC(C(=O)NCC(=O)N2CCN(c3nc(-c4cnc(N)nc4C(F)F)nc(N4CCOCC4)n3)CC2)CC1 — remaining binding (binding; competition with immobilised ligand; 1 µM): 100%
COc1ccnn2ncc(-c3ccnc(N(C)C)n3)c12 — remaining binding (binding; 1 µM): 79%
O=C(Nc1cccnn1)N1CC(C/C=C/c2cncc(Oc3ccc(C(F)(F)F)cn3)n2)C1 — remaining binding (cell-free assay; competition with immobilised ligand; 1 µM): 100%
Cc1cnn2ncc(-c3ccnc(N(C)C)n3)c2c1 — remaining binding (binding; 1 µM): 55%
O=C1CCc2cc(Nc3cc(OC4CCOCC4)c([N+](=O)[O-])cc3Cl)ccc2N1 — remaining binding (cell-free assay; competition with immobilised ligand; 1 µM): 100%
CN(c1nccc(-c2cnn3ncccc23)n1)C1CC1 — remaining binding (binding; 1 µM): 72%
COc1cnc(Nc2cccc(S(N)(=O)=O)c2)nc1N1CCN(c2ccccc2)C(=O)C1 — remaining binding (binding; competition with immobilised ligand; 1 µM): 100%
